Source: PubChem
A selection: hits, their analogues and other compounds. The true share with any hit is near 7.6%.
M1 agonist: M1 muscarinic receptor agonism; CHO-M1 cells, Fluo-4 calcium fluorescence, agonist mode; stronger effect = higher value; B-score at 10 µM; 64,000 compounds, 3% hits; AID 626;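 active = fluorescence rise, raw or as B-score row- and column-corrected plate score, outside the 99.7% band of its plate's samples, either direction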
hDAT+cocaine: changed human dopamine transporter uptake under cocaine IC80 | Q01959 | LLC-PK1 hDAT cells, [14C]-dopamine uptake with cocaine IC80; actives deviate in either direction | B-score at 10 µM | 110,000 compounds, 1.3% hits;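 active = Z score or B-score, a plate-position-corrected score, falls beyond the plate's 99.7% confidence bounds, in either direction; inactive = both scores lie inside the 99.7% bounds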
Jurkat viability: reduces viability or proliferation of Jurkat cells. inhibition, % at 4 µM. Jurkat E6.1 viability, ATP luminescence, 48 h. 56,000 compounds, 1.2% hits. AID 463;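 active = inhibition above the mean inhibition of all tested compounds plus 3 SD, cut at about 28% in these data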
HEK293 NFkB inh: inhibitors of the PMA/ionomycin-induced NF-kB reporter in HEK293 cells; HEK-293 NF-kB luciferase reporter, luminescence; inhibition, % at 3 µM; 62,000 compounds, 0.21% hits; AID 465;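 active = inhibition above the mean of all tested compounds plus 3 SD, cut at about 40% in these data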
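System – HEK-293 cells with stable firefly luciferase reporter driven by four HIV NF-kB elements · Doses – one dose, 3 µM · Schedule – 1 h compound pre-incubation, 16 h PMA/ionomycin at 37 °C · Technique – luminescence from luciferase substrate reagent · Measure – percent inhibition normalized per plate to DMSO and reference-inhibitor controls · Replicates – tested once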
M1 antagonist: blocks the rat M1 muscarinic receptor response to acetylcholine; CHO-M1 cells, Fluo-4 calcium, ACh EC80 antagonist mode; stronger effect = lower value; B-score at 10 µM; P08482; 64,000 compounds, 3.4% hits;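 active = calcium fluorescence response, raw or row-and-column corrected B-score, differing from the plate sample mean either way at a set confidence level, mostly lower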
Target sequence (P08482 whole entry, looked up): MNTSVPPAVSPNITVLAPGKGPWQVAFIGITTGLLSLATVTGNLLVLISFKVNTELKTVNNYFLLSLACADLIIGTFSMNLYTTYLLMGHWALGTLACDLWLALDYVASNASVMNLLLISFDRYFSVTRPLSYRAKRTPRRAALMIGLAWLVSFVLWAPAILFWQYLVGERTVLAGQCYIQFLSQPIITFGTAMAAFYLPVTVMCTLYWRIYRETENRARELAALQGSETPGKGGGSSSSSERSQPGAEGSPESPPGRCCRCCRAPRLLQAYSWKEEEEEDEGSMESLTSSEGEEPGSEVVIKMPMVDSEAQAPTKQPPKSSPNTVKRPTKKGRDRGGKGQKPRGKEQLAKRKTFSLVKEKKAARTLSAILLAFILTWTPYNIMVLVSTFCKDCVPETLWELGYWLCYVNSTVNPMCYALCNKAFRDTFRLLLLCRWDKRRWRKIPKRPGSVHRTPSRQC
D1 mod: allosterically modulates the human D1 dopamine receptor | P21728 | HEK293 D1, CRE-luciferase, dopamine EC30 potentiation; actives deviate in either direction | 58,000 compounds, 5.9% hits | AID 641 | B-score at 10 µM;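 active = luminescence count or its row- and column-corrected plate score outside the 99.7% band of the plate's sample wells, on either side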
M1 agonist conf: rat M1 muscarinic agonism, confirmation | CHO-M1 cells, Fluo-4 calcium fluorescence, agonist mode; actives lie on both sides | fluorescence change (max-min) at 10 µM | 1,700 compounds, 19% hits | shares compounds with M1 agonist | AID 1488;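 active = fluorescence change differs from the solvent-only DMSO control mean at a set confidence level in both duplicate runs; inconclusive = differs from solvent-only control mean in just one of two runs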;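 also: an EC20 dose of acetylcholine follows compound addition during the same imaging run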
M4 agonist ctr: counter-screen for M1 agonists: activity at rat M4 receptor | shares compounds with M1 agonist | CHO M4/Gqi5 cells, Fluo-4 calcium fluorescence, agonist mode; actives lie on both sides | fluorescence change (max-min) at 10 µM | 1,700 compounds, 9% hits;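 active = fluorescence change differing from the plate's solvent-only control wells at 99.7% confidence in both duplicates, whether higher or lower; inconclusive = differs from solvent controls in only one of two duplicates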
Large screens that a line does not name were inactive (follow-up assays come after a bar, where shown).

O=C(CN1CCC(n2nnc3cc(F)ccc32)CC1)Nc1ccc2c(c1)CCC2	none
COc1ccc(OC)c(/C=c2\sc3nc(-c4cccs4)nn3c2=O)c1	M1 agonist 13.4 | M1 agonist conf 478 | M4 agonist ctr 556
Cc1ccc(CNC(=O)c2cc3c(=O)n4ccccc4nc3n(Cc3ccco3)c2=N)cc1	M1 agonist 4.8, hDAT+cocaine -2.7 (no result: Jurkat viability, HEK293 NFkB inh, D1 mod) | M1 agonist conf 198 | M4 agonist ctr inactive
COc1cc(C)c(S(=O)(=O)n2nnc3ccccc32)cc1C	none (no result: M1 agonist, Jurkat viability, HEK293 NFkB inh, M1 antagonist, D1 mod)
O=C(C1CC1(c1ccccc1)c1ccccc1)N1CCOCC1 (stereo not drawn)	M1 agonist -2.7 (no result: Jurkat viability, HEK293 NFkB inh) | M1 agonist conf inactive | M4 agonist ctr inactive
COc1ccc(S(=O)(=O)N2Cc3ccccc3CC2C(=O)O)cc1OC (stereo not drawn)	none (no result: D1 mod)
CCN1CCN(C(=O)C2(NC(=O)Nc3ccccc3Cl)CCCCC2)CC1	none (no result: M1 agonist, Jurkat viability, HEK293 NFkB inh, M1 antagonist, D1 mod)
CCCCN(C)C(=O)c1cn(C)c2ccc(S(=O)(=O)N(C)C)cc2c1=O	none
COc1ccc(C)cc1-n1nnnc1SCc1cc(=O)n2cc(C)ccc2n1	M1 agonist 5.22 (no result: D1 mod) | M1 agonist conf inactive | M4 agonist ctr inactive
CCn1c(SCC(N)=O)nnc1-c1ccco1	none
Cc1ccc(-c2nn3c(C)nnc3c3ccccc23)cc1S(=O)(=O)N1CCN(CCO)CC1	none
COC(=O)c1[nH]c2cccc(C)c2c1NC(=O)CN1CCN(C(=O)c2ccco2)CC1	none
COc1ccc(S(=O)(=O)Cc2ccc(C(=O)NCc3cccs3)o2)cc1	none
Cn1c(N)c(C(=O)CNC2CCCCC2)c(=O)n(C)c1=O	none (no result: M1 agonist, Jurkat viability, HEK293 NFkB inh, M1 antagonist, D1 mod)
CCCCCCOC(=O)C(C#N)c1nc2ccccc2nc1N1CCCCC1 (stereo not drawn)	M1 agonist 9.88 | M1 agonist conf inconclusive | M4 agonist ctr inactive
CN(C)CCNc1oc(-c2ccccc2F)nc1C#N	none
CCOC(=O)C1=C(C)N(CCCCCC(=O)O)C(=O)NC1c1ccccc1OS(=O)(=O)c1ccc(C)cc1 (stereo not drawn)	none (no result: M1 agonist, Jurkat viability, HEK293 NFkB inh, M1 antagonist, D1 mod)
Cc1nn(Cc2c(Cl)cccc2Cl)c(C)c1NC(=O)c1cnn2c(C(F)F)cc(-c3ccccc3)nc12	none (no result: M1 agonist, Jurkat viability, HEK293 NFkB inh, M1 antagonist, D1 mod)
CCCCNC(=O)C(C#N)c1nc2ccccc2nc1N1CCCC1 (stereo not drawn)	M1 agonist 53.7 | M1 agonist conf 856 | M4 agonist ctr 750
Cc1cccc(NC(=O)c2ccccc2OCC(=O)c2ccccc2)c1	none (no result: M1 agonist, Jurkat viability, HEK293 NFkB inh, M1 antagonist, D1 mod)
CCOC(=O)N1CCC(NC(=O)c2cc3c(=O)n(C)c4ccccc4c3n2C)CC1	M1 agonist 2.05 | M1 agonist conf inconclusive | M4 agonist ctr inactive
COc1cccc(C2=CC(c3ccc(N(C)C)cc3)n3ncnc3N2)c1 (stereo not drawn)	M1 agonist 2.2 | M1 agonist conf inactive | M4 agonist ctr inactive
CCC1Oc2ccc(C)cc2N(CC(=O)N2CCN(c3ccc(F)cc3)CC2)C1=O (stereo not drawn)	M1 agonist 2.32 | M1 agonist conf inactive | M4 agonist ctr inconclusive
O=C1c2ccccc2-c2onc3ccc(NCc4ccco4)c1c23	M1 agonist 183 (no result: Jurkat viability, HEK293 NFkB inh) | M1 agonist conf 624 | M4 agonist ctr 1149
O=C(Nc1ccc(SC(F)F)cc1)c1ccc2nccnc2c1	M1 agonist 3.8, Jurkat viability 32, M1 antagonist -0.93 | M1 agonist conf inactive | M4 agonist ctr inactive
c1csc(Cn2c(-c3cccs3)nc3ccccc32)c1	none
C=CCn1c(NC(=O)c2ccccc2Cl)c(C#N)c2nc3ccccc3nc21	M1 agonist 6.85 | M1 agonist conf inactive | M4 agonist ctr inactive
COc1cccc(NC(=O)c2oc3ccccc3c2NC(C)=O)c1	none
COc1cccc(C2=NOC(C(=O)NCc3ccc(F)cc3)C2)c1 (stereo not drawn)	none (no result: hDAT+cocaine)
O=C(O)CSc1nnc(CNc2ccccc2Cl)n1-c1ccccc1	M1 agonist 84.3, M1 antagonist 3.01 | M1 agonist conf inconclusive | M4 agonist ctr inactive
CCOc1ccc(N2C(=O)CC(N3CCOCC3)C2=O)cc1 (stereo not drawn)	none
CC(C)OC(=O)c1cn(-c2ccccc2)nc1-c1ccco1	M1 agonist 4.4 | M1 agonist conf inactive | M4 agonist ctr inactive
COc1ccc(NC(=O)N(Cc2cc3cc(OC)ccc3[nH]c2=O)CC2CCCO2)cc1 (stereo not drawn)	M1 agonist 4 | M1 agonist conf inconclusive | M4 agonist ctr -74
Cc1cccn2c(=O)c3cc(C(=O)NCc4ccco4)c(=N)n(CCc4ccccc4)c3nc12	M1 agonist 5.3, M1 antagonist -6.2 | M1 agonist conf inactive | M4 agonist ctr inactive
